Measured values of several laboratories.
Protocols differ between the studies behind these lines.
Target: Mitogen-activated protein kinase 8 (MAPK8, Homo sapiens, UniProt P45983)

`CC(C)(C)c1cc(C=C(C#N)C#N)cc(Br)c1O` has a remaining activity of 90.4% (enzyme activity, inhibitor; 0.5 µM).
For `C#Cc1n[nH]c2c(-c3cn([C@@H](C)c4ccccc4)c(=O)[nH]c3=O)cc(F)cc12`, the inhibition was 1.5% (enzyme activity, inhibitor; 0.1 µM).
For `N#CC1(c2ccccn2)CCN(Cc2cc(C(=O)O)c(=O)n3ccccc23)CC1`, the remaining binding was 85% (cell-free assay, competition with immobilised ligand; 1 µM).
For `C#Cc1n[nH]c2c(-c3cn(C(C)c4ccccn4)c(=O)[nH]c3=O)cc(F)cc12` (centres unmarked), the inhibition was -4.2% (enzyme activity, inhibitor; 1 µM).
For `Cc1nn(C)cc1-c1nc2c(N3CCN(Cc4ccc(Cl)cc4)CC3)c(Cl)cnc2[nH]1`, the remaining binding was 93% (binding, competition with immobilised ligand; 1 µM).
The inhibition of `Cn1cc(-c2cc(F)cc(N3CCn4c(cc5c4CCCC5)C3=O)c2CO)cc(Nc2ccc(N3CCN(C4COC4)CC3)cn2)c1=O` is reported as -1% (enzyme activity, inhibitor; 0.1 µM).
`O=c1[nH]c2ccccc2n1C1CCN(Cc2ccc(-c3[nH]c4cc5ncnc5cc4nc3-c3ccccc3)cc2)CC1` has a remaining signal of 89.6% (cell-free assay; 0.5 µM).
For `Cn1cncc1[C@](O)(COc1ccc(C#N)cc1-c1ccc(OC(F)(F)F)cc1)c1ccc(C#N)cc1`, the remaining binding was 100% (cell-free assay, competition with immobilised ligand; 1 µM).
The remaining binding of `COc1ncccc1-c1cnn2ccc(N3CCN(C(=O)OC(C)C)CC3)nc12` is reported as 100% (binding, competition with immobilised ligand; 1 µM).
`Cn1cc(-c2cccc(N3CCc4c(sc5c4CC(C)(C)C5)C3=O)c2CO)cc(Nc2ccncn2)c1=O` gave an inhibition of 1% (enzyme activity, inhibitor; 1 µM).
For `Nc1ncc(-c2nc(N3CCOCC3)nc(N3CCOCC3)n2)c(C(F)F)n1`, the remaining binding was 86% (binding, competition with immobilised ligand; 10 µM).
